Assay results as given in ChEMBL document CHEMBL4402547, “Synthesis and Pharmacological Characterization of Conformationally Restricted Retigabine Analogues as Novel Neuronal Kv7 Channel Activators” (J Med Chem, 2020).
Calls of active or inactive are those of the source. The calls are words filed in the database; no cut-off is given here.

Experiments:
[1] = target: T1, Potassium voltage-gated channel subfamily KQT member 3 (Homo sapiens, UniProt O43525); test: Activation of human Kv7.3 expressed in CHO cells assessed as increase in channel current amplitude by whole cell patch clamp electrophysiology assay; format: cell-based
T1 sequence (O43525 whole entry): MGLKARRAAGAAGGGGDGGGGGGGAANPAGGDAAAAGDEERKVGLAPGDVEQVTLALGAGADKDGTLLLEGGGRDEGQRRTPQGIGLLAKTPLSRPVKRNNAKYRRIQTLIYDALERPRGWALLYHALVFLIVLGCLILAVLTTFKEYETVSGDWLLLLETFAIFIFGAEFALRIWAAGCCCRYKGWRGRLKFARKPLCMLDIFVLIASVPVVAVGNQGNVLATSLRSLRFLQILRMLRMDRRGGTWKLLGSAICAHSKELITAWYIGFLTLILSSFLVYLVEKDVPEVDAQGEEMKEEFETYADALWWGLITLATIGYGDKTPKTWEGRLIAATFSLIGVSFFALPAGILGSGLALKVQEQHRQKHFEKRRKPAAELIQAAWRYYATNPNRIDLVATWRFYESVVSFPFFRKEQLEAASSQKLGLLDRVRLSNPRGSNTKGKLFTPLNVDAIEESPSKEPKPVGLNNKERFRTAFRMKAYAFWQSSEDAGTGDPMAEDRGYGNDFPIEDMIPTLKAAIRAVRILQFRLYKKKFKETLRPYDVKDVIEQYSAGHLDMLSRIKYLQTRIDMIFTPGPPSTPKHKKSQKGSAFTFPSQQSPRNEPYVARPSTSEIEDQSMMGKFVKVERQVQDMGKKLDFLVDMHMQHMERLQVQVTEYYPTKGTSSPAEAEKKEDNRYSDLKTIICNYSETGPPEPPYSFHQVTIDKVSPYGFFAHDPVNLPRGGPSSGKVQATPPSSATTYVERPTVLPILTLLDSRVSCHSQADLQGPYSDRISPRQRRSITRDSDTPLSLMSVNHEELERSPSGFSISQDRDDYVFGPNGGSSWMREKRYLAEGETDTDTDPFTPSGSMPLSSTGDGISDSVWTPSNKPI

[2] = target: Voltage-gated potassium channel, KQT; KCNQ2(Kv7.2)/KCNQ3(Kv7.3) (Homo sapiens, UniProt O43525+O43526); test: Activation of human Kv7.2/Kv7.3 expressed in CHO cells assessed as increase in channel current amplitude by whole cell patch clamp electrophysiology assay; format: cell-based
Outline: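 Human Kv7.2 plus Kv7.3 cDNAs co-transfected into CHO cells; whole-cell patch clamp at 20–22°C, extracellular solution pH 7.4. Drug applied at 0.01–10 μM to test concentration-dependent current increase.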

[3] = target: T2, Potassium voltage-gated channel subfamily KQT member 1 (Homo sapiens, UniProt P51787); test: Activation of human Kv7.1 expressed in CHO cells assessed as channel current amplitude at 10 uM measured at holding potential of +20 mV and -40 mV by whole cell patch clamp electrophysiology assay; format: cell-based
T2 sequence (P51787 whole entry): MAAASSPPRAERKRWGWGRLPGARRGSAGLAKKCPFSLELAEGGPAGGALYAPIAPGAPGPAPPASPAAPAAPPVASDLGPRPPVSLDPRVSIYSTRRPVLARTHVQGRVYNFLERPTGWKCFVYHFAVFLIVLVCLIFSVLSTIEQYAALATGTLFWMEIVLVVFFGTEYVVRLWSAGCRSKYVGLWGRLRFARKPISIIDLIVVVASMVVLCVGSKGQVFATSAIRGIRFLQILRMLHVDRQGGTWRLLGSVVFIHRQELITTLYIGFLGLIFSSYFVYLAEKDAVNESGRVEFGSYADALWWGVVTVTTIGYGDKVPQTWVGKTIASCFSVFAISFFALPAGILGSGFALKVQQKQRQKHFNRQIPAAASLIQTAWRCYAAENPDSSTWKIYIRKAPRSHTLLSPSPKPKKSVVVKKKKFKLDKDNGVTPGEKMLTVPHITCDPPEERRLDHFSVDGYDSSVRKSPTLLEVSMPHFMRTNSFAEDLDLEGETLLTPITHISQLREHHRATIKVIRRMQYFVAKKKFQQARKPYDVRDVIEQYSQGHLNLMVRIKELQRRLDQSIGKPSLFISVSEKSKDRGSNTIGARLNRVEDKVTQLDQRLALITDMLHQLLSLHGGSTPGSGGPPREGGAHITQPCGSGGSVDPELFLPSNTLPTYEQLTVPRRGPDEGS

[4] = target: T3, Potassium voltage-gated channel subfamily KQT member 2 (Homo sapiens, UniProt O43526); test: Activation of human Kv7.2 expressed in CHO cells assessed as leftward shift in half-activation voltage at 0.03 uM in constant voltage pulse by whole cell patch clamp electrophysiology assay; format: cell-based
Outline: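 CHO cells transiently expressing human Kv7.2, whole-cell patch clamp at 20–22°C, pH 7.4 bath. Currents activated by constant voltage pulses before and after 0.03 μM drug. Normalized conductance/voltage curves fitted to a double Boltzmann function to obtain half-activation voltage (V1/2).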

[5] = Half life in human; format: ADME
[6] = Photostability of compound in pH 7.4 buffer assessed as compound degradation at 100 ug/ml incubated for 6 hrs under artificial daylight D65 lamp-irradiation by HPLC analysis relative to control
Outline: (§1)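 Compound from DMSO stock diluted in pH 7.4 buffer to final 1 mM, 10 μM or 1 μM in 1 cm quartz cells, held at 37°C under UV lamp (365 and 264 nm) or artificial daylight D65 lamp; dark controls in foil at 37°C. Aliquots taken at set intervals; loss of parent by HPLC (C18, TFA water/acetonitrile gradient, 254 nm).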

[7] = target: T3, Potassium voltage-gated channel subfamily KQT member 2; test: Activation of human Kv7.2 expressed in CHO cells assessed as maximal steady-state increase in current amplitude at 10 uM measured within 10 secs at holding potential of -40 mV by whole cell patch clamp electrophysiology assay; format: cell-based
Outline: (§2)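 Human Kv7.2 transiently expressed in CHO cells, whole-cell patch clamp at 20–22°C, pH 7.4 HEPES-buffered extracellular solution under constant perfusion. Cells held at -80 mV; 3-s ramps -80 to +20 mV with and without compound; current at -40 mV taken as drug/control amplitude ratio, followed over time during application and wash-out; mean ± SEM of ≥3 cells from ≥2 transfections.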

[8] = target: T3, Potassium voltage-gated channel subfamily KQT member 2; test: Activation of human Kv7.2 expressed in CHO cells assessed as increase in current amplitude with fast ON kinetics measured at holding potential of -40 mV by whole cell patch clamp electrophysiology assay; format: cell-based; outline: as §2
[9] = Photostability of compound in pH 7.4 buffer assessed as formation of 4-fluorobenzaldehyde incubated for 6 hrs under visible light irradiation by GCMS analysis
[10] = Photostability of compound in pH 7.4 buffer assessed as compound degradation at 100 ug/ml incubated for 6 hrs under UV-irradiation at wavelength of 365 and 264 nm by HPLC analysis; outline: as §1
[11] = Photostability of compound in pH 7.4 buffer assessed as formation of 4-fluorobenzaldehyde incubated for 6 hrs under visible light irradiation by HPLC analysis
[12] = Photostability of compound in pH 7.4 buffer assessed as formation of ethyl (2,4-bis((4-fluorobenzyl)amino)phenyl)carbamate by measuring retention time of metabolite incubated for 6 hrs under visible light irradiation by HPLC/MS analysis

T3 sequence (O43526 whole entry): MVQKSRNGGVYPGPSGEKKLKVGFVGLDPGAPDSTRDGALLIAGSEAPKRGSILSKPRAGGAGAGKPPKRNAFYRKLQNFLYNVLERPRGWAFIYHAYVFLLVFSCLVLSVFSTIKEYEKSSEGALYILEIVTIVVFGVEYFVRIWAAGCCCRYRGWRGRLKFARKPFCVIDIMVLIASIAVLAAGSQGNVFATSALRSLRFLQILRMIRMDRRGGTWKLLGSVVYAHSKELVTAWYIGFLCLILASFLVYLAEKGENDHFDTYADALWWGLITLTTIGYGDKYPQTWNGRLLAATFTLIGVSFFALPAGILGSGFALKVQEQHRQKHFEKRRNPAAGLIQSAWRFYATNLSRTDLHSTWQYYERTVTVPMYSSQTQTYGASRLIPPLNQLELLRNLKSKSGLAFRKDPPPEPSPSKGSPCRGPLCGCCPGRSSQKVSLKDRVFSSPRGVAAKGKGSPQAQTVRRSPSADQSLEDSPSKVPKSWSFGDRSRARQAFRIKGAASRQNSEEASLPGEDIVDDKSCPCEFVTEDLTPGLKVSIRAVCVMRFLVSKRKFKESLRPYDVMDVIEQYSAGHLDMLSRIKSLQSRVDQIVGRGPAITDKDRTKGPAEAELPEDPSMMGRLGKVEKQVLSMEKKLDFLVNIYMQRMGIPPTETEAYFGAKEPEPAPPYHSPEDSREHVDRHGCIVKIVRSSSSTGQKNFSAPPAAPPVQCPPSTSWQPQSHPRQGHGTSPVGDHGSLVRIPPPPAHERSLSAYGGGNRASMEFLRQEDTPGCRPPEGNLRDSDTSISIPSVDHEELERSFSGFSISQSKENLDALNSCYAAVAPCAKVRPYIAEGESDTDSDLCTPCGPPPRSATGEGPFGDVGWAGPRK
Chain of Voltage-gated potassium channel, KQT; KCNQ2(Kv7.2)/KCNQ3(Kv7.3) (O43526 whole entry, one chain of several): as the sequence (O43526 whole entry) above

| Structure (SMILES) | EC50 [1] [nM] | EC50 [2] [nM] | Activity [3] | V1/2 [4] [mV] | half-life [5] [h] | Drug degradation [6] [%] | Activity [7] | Activity [8] | Drug metabolism [9] | Drug degradation [10] [%] | Drug metabolism [11] | Retention time [12] [min] |
| --- | --- | --- | --- | --- | --- | --- | --- | --- | --- | --- | --- | --- |
| CC(C)(C)CC(=O)Nc1ccc2c(ccn2Cc2ccc(C(F)(F)F)cc2)c1 | 920 | 340 |  |  |  |  |  |  |  |  |  |  |
| CCCCCCC(=O)Nc1ccc2c(ccn2Cc2ccc(C(F)(F)F)cc2)c1 |  |  | Not Active | 18 |  |  |  |  |  |  |  |  |
| CCOC(=O)Nc1ccc(NCc2ccc(F)cc2)cc1N [EZOGABINE] |  |  | Not Active |  | 6 to 8 | 47.3 | Active | Dose-dependent effect | Metabolite detected | 5 | Metabolite detected | 14.4 |
